Rows were chosen to be rich in hits. Some 2.6% of all compounds tested hit in one or more screens of this group.
SENP1 FRET inh – SENP1 (human) catalytic domain inhibition; Q9P0U3; inhibition, % at 10 µM; AID 624204; recombinant SENP1 catalytic domain, CyPet-SUMO1-YPet FRET cleavage; 0.21% of 360,000 active;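 active = inhibition at least 30% at 10 µM, raw YFP signal under a set limit, fluorescence ratio 0.5 to 1.5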
Target sequence (Q9P0U3 419-644 limits assumed): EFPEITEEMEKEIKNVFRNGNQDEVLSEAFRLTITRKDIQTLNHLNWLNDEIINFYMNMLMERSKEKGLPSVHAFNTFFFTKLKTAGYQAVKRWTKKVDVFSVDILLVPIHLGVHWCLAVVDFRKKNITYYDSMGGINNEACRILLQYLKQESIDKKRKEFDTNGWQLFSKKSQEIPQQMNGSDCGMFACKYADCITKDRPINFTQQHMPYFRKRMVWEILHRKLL
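Controls: no-enzyme wells low, DMSO-plus-enzyme wells high control. Test system: human recombinant His6-tagged SENP1 catalytic domain enzyme. Reagent: SFCypet-SUMO1-SFYpet FRET protein substrate, 25 nM final. Doses: one dose per compound, 10 µM, 0.5% DMSO. Detection: FRET, CFP and YFP emission. Timing: 50 min reaction at room temperature.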
SENP7 inh – inhibitors of human SENP7 protease. 1.5% of 330,000 active. recombinant SENP7, Z-RLRGG-aminoluciferin luminescence, 40 min. inhibition, % at 5 µM;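 active = inhibition above about 50% at the single test dose, limit read from the data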
Target sequence (Q9BQF6 706-1050 limits assumed): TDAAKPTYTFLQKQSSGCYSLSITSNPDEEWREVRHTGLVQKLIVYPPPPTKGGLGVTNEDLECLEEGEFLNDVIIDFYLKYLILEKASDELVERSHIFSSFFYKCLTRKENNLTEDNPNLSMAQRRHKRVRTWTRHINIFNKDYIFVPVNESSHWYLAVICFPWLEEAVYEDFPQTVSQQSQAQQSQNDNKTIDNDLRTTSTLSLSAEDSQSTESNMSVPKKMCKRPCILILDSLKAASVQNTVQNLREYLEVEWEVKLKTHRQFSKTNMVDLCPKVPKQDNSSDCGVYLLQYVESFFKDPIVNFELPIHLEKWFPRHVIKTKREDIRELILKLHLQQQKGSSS
SENP6 inh – inhibitors of human SENP6 protease; 1.8% of 330,000 active; Recombinant SENP6 catalytic domain, aminoluciferin luminescence; inhibition, % at 10 µM;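 active = inhibition above about 50% at the single tested dose, limit read from the data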
SENP8 block-1 – inhibitors of human SENP8 protease; Q96LD8; purified SENP8, Z-RLRGG-aminoluciferin cleavage, luminescence; inhibition, % at 10 µM; 1.2% of 330,000 active; AID 2540; in the data active = inhibition above about 50%
SENP8 block-2 – SENP8 (human) protease inhibition; Q96LD8; recombinant SENP8, Nedd8 substrate fluorescence; inhibition, % at 20 µM; 0.64% of 360,000 active; AID 602440; in the data active = inhibition mostly above about 40%, no sharp cut-off; inactive = mostly below about 27%
Platelet DG rel – platelet dense granule release activity | human platelet-rich plasma, SFLLRN dense granule ATP release, luminescence | inhibition, %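 (compounds screened at 7.5 µM in platelet-rich plasma)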 | 0.22% of 300,000 active | AID 1663;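 active = mean replicate score, as percent of positive control, at or above 50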
Of the large screens only hits and unclear results are named; the others gave an inactive call.

O=C(COC(=O)c1cnccn1)Nc1ncc(C(F)(F)F)cc1Cl	none (no result: Platelet DG rel)
O=C1c2ccccc2C(=O)N1/N=C/c1ccc(O)c(O)c1O	SENP8 block-2 83 (no result: SENP7 inh, SENP6 inh, SENP8 block-1)
Cc1ccccc1NC(=O)CSc1nnc(-c2ccco2)c(-c2ccco2)n1	SENP8 block-2 41.9
O=C1NC[C@H](CCCCN2CCN(CC3CCCCC3)C(=O)C2=O)N(Cc2ccccc2)C1=O	none (no result: SENP7 inh, SENP6 inh, SENP8 block-1, Platelet DG rel)
CC1=NN(c2nc(-c3ccc(C)cc3)cs2)C(=O)C1N=Nc1ccc2ccccc2c1 (stereo not drawn)	SENP8 block-2 55
CC1(C(=O)Nc2ccc3c(c2)OCO3)CCN1C(=O)CCc1cccs1 (stereo not drawn)	none (no result: SENP7 inh, SENP6 inh, SENP8 block-1, Platelet DG rel)
CCOC(=O)c1c(C)[nH]c(N=Nc2ccccc2Cl)c1C	none
Oc1ccc(Br)cc1-c1ccnn1-c1ccccc1	none
COc1ncnc2c1NC1=C(S2)C(=NCCC(=O)O)CC(C)(C)C1	SENP1 FRET inh 52
CCS(=O)(=O)Nc1ccc(-c2nnc(SCC(=O)OC)o2)cc1	Platelet DG rel 50.1
NC(=O)CSc1cn(Cc2ccc(F)cc2)c2ccccc12	Platelet DG rel 59.2
CCOc1cc(S(=O)(=O)N(CC)CC)ccc1Cl	none
NC1(C#Cc2ccc3c(=O)c4ccccc4sc3c2)CCCCC1	none (no result: Platelet DG rel)
COc1ccc(C(=O)n2c(N)nc3ccccc32)cc1OC	none
Cc1ccc(-c2cc([C@H]3[C@H]4C=CC[C@@H](C)[C@@H]4C(=O)N3Cc3ccccc3)ccc2F)cc1	none
CCOc1cc(/C=C2/SC(=S)NC2=O)ccc1OC(=O)c1ccco1	SENP1 FRET inh 74.8
Cc1ccc2ccccc2c1C(O)c1ncc(-c2cccc(C(F)(F)F)c2)[nH]1 (stereo not drawn)	none (no result: SENP7 inh, SENP6 inh, SENP8 block-1, Platelet DG rel)
C=C(C)c1cccc(C(C)(C)NC(=O)N2CCN(C(=O)OCC)CC2)c1	none (no result: SENP7 inh, SENP6 inh, SENP8 block-1, Platelet DG rel)
CC(=O)Nc1cc2c(cc1[N+](=O)[O-])-c1ccccc1C2O (stereo not drawn)	SENP8 block-2 41.3 (no result: SENP7 inh, SENP6 inh, SENP8 block-1, Platelet DG rel)
COc1ccc(Br)cc1-c1noc(-c2ccccc2F)n1	none
Cc1ccc(S(=O)(=O)N(C)C)cc1NC(=S)Nc1cccc2ccccc12	SENP7 inh 56, SENP6 inh 90, SENP8 block-1 84
CN(C)c1ccc(NC(=O)CSc2nnc(-c3ccco3)c(-c3ccco3)n2)cc1	SENP8 block-2 46.3
O=S(=O)(Nc1ccc(O)c2ccccc12)c1ccc(Br)cc1	SENP6 inh 62 (no result: SENP1 FRET inh, SENP8 block-2)
CCn1c2ccccc2nc2cc3c(cc21)c(Cl)c(=O)c1ccccc13	SENP8 block-2 81 (no result: SENP7 inh, SENP6 inh, SENP8 block-1, Platelet DG rel)
COCC(=O)Nc1ccc(OCc2ccccc2)cc1	none
N#Cc1ccsc1NC(=O)c1ccc(Cl)c([N+](=O)[O-])c1	SENP7 inh 91, SENP6 inh 96, SENP8 block-1 94
Cc1ccc2nc(-c3ccc(NC(=O)CSc4nccc(=O)[nH]4)cc3)sc2c1	SENP7 inh 69, SENP6 inh 81
OCC1OC(Oc2c[nH]c3ccccc23)C(O)C(O)C1O (stereo not drawn)	none
CC1=NC(=O)C(N=Nc2ccccc2)N1c1ccccc1 (stereo not drawn)	SENP8 block-2 46
COc1ccccc1Nc1nnc(SCC(=O)NC2CCCC2)s1	none (no result: Platelet DG rel)
CCOC(=O)Nc1ccc(C)cc1NC(=O)OCC	none
C/C(=N/Nc1ccc(C(=O)O)cc1)c1ccc(O)c(O)c1O	SENP8 block-2 47
COc1cccc(NC(=O)/C=C/c2ccccc2[N+](=O)[O-])c1	SENP7 inh 93.7, SENP6 inh 97.8, SENP8 block-1 90.5
CCOc1ccc(C(=O)COC(=O)CC)cc1	none
CCc1ccccc1NC(=O)Nc1ccc2c(c1)OCO2	SENP7 inh 82.4
Nc1[nH]c(C(=O)c2ccccc2)c(-c2ccccc2Br)c1C(=O)c1ccccc1	none (no result: SENP7 inh, SENP6 inh, SENP8 block-1, Platelet DG rel)
CN(C)c1ccc(S(=O)(=O)NCC(=O)OCC(=O)c2ccc[nH]2)cc1[N+](=O)[O-]	none (no result: Platelet DG rel)
COc1cccc(N=Nc2ccc(O)c3ncccc23)c1	SENP7 inh 62, SENP6 inh 77, SENP8 block-1 73
O=C(Nc1cccc(F)c1)c1ccc2c(c1)OCO2	SENP7 inh 90.3, SENP6 inh 85.8, SENP8 block-1 71.0
Nc1ccc(O)c(-c2nc3ccccc3s2)c1	none
CCCCNC(=O)C1(C)CCN1C(=O)CSc1ccccc1 (stereo not drawn)	none (no result: SENP7 inh, SENP6 inh, SENP8 block-1, Platelet DG rel)
Cc1ccsc1/C=N/Nc1ccc(F)cc1F	SENP6 inh 50.5, SENP8 block-1 56.5
Nc1[nH]ncc1N=Nc1ccc(Cl)cc1	SENP8 block-2 48
O=C(N=C1N=C2C=CC(Br)=CN2Cc2ccccc21)c1ccc([N+](=O)[O-])cc1[N+](=O)[O-]	SENP7 inh 66.9, SENP6 inh 77.8, SENP8 block-1 56.0
Cc1ccc(C)c(NNC(N)=S)c1	none
C/C(=C\C(=S)Nc1ccccc1)Nc1cccc2ccccc12	SENP6 inh 83, SENP8 block-1 71
CCOc1cccc(-c2c(C(=O)N/N=C/c3ccc(C)s3)nnn2-c2nonc2N)c1	Platelet DG rel 64.6
Cc1cc(SCC(=O)OCC(=O)N(C)c2ccccc2)nc2ccccc12	none
CCOc1ccc(S(=O)(=O)N2CCC(C(=O)NCc3cccnc3)CC2)cc1	none
Nc1n[nH]c(N)c1N=Nc1cccc(C(F)(F)F)c1	SENP8 block-2 44
C/C(=N\NC(=O)c1ccc(Cl)cc1)c1ccccn1	none
CCOC(=O)N1CCN(C(=O)c2ccc3c(c2)sc2nc(-c4ccc(OC)cc4)cn23)CC1	none
CCN(c1ccccc1)S(=O)(=O)c1ccc(Cl)c(NC(=O)COC(=O)c2cc(O)c3ccccc3c2O)c1	SENP6 inh 62 (no result: SENP1 FRET inh, SENP8 block-2)
CCOc1ccc(OCCn2c(S(=O)(=O)O)nc3c(N)ncnc32)cc1	none
COc1cccc(NC(=S)Nc2cccc3ccccc23)c1	SENP6 inh 89, SENP8 block-1 88
O=C(C1CC1)N1CCN(c2ccc([N+](=O)[O-])cc2-n2cccc2)CC1	none
O=[N+]([O-])c1ccccc1-c1cc(-c2ccccc2O)n[nH]1	SENP6 inh 61
COc1cccc(NC(=O)/C=C/c2ccc([N+](=O)[O-])cc2)c1	SENP6 inh 74.7, SENP8 block-1 50.6
CCC(=O)Nc1sc(C(=O)Nc2ccccc2F)c(C)c1C(=O)OC	none
CCOc1cc(CNc2ccc(O)cc2)ccc1OCc1ccc(Cl)cc1Cl	SENP7 inh 72, SENP8 block-2 75
Cc1ccccc1Nc1nc(-c2sc(NC(=O)c3cccc(Cl)c3)nc2C)cs1	SENP6 inh 77, SENP8 block-1 60 (no result: SENP1 FRET inh, SENP8 block-2)
COC(=O)[C@]1(Sc2ccc(OC)cc2)CC(=O)N[C@@H]1c1ccccc1	none (no result: SENP7 inh, SENP6 inh, SENP8 block-1, Platelet DG rel)
Cc1ccccc1Nc1nc(-c2sc(NC(=O)c3ccccc3)nc2C)cs1	SENP7 inh 61, SENP6 inh 80, SENP8 block-1 61 (no result: SENP1 FRET inh, SENP8 block-2)
C/C(=C\c1ccccc1)CN1CCN(Cc2ccc(C)o2)C(CCO)C1 (stereo not drawn)	none
Cc1cc(/C=N/NC(=O)c2cccc([N+](=O)[O-])c2)c(C)n1-c1ccc(Cl)cc1Cl	SENP8 block-2 52
